The values below come from ChEMBL document CHEMBL4513216, “Probing the Open Global Health Chemical Diversity Library for Multistage-Active Starting Points for Next-Generation Antimalarials” (ACS Infect Dis, 2020).

A short description of this data set: Toxicity liver stage against HepG2, at 10uM. Type of data set: cell-based. Further details: test concentration 10 uM, cell line HepG2-A16-CD81EGFP. Particulars: human, HepG2-A16-CD81EGFP cells; read-out: INHIBITION
In outline:
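Uninfected HepG2-A16-CD81EGFP cells, 3 × 10^3 per well, 1536-well, plated on prespotted compound at 10 μM final, parasite-free screening media added to match infected plates; puromycin 10 μM positive, DMSO 0.5% negative; run in parallel with 48 h PbLuc assay at 37 °C, 5% CO2; viability by CellTiter-Glo luminescence, normalized to controls.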
For `Cc1cc(C)n(CC2CCCCN2CC(=O)Nc2nnc(C)s2)n1` (configuration not stated), the cytotoxicity at 10 µM came out at 0.668%. Then `Cc1cccc(CN2CCCCC23CCNC3)n1` (configuration not stated), with 1.49%; and `O=S(=O)(NCC1CCCN(Cc2ccccc2F)C1)C1CC1` (configuration not stated), with -8.27%; and `CN(C)C(=O)N1CC2(CCN(S(=O)(=O)C3CC3)CC2)c2ccccc21`, with -110%. With `COc1ccc(-c2nnc(SC(C)C(=O)NC(C)(C)C)[nH]2)c(OC)c1` (configuration not stated), the cytotoxicity at 10 µM is 66.5%.

Consider `O=C(CC1CC1)N[C@@H]1CN(C(=O)c2ccoc2)C[C@@H]2CCCO[C@@H]21`, for which the cytotoxicity at 10 µM is -104%. Then `Cc1cc(CC(=O)NCc2ccnc(OCC(F)(F)F)c2)no1`, with -2.17%. On to `Cc1nn(C)c(C)c1C(=O)NCc1cc(N(C)C)nc2ccccc12`, for which the cytotoxicity at 10 µM was -1.08%.

For `Cc1cccc(C(=O)NCc2ccc(N3CCCCCC3)nc2)n1`, the cytotoxicity at 10 µM was -5.34%.

Turning to `Cc1nncn1CCNC(=O)C(C)(C)c1cccc(F)c1`, the cytotoxicity at 10 µM was determined as 5.73%. The result for `COc1ccccc1CNC(=O)CS(=O)(=O)Cc1ccccc1` reads 3.26%; that for `CCc1nnc2ccc(N3CCN(S(=O)(=O)c4ccc(Cl)s4)CC3)nn12`, 5.01%; that for `Cc1cc(N2CCC(Cc3ccncc3)C2)ncn1` (configuration not stated), 0.328%.

On to `Cn1cc(CN2CCOC3(CCCN(c4cccc(F)c4)C3)C2)cn1` (configuration not stated), for which the cytotoxicity at 10 µM was -77.1%. The result for `Cc1ccnn1CCC(=O)N1C[C@@H](O)[C@H](Oc2cccc(F)c2)C1` reads -15.8%; that for `CCCN1CCC(NC(=O)NCCc2nc(CC)c(C)s2)CC1`, -19%.

Consider `N[C@H]1CN(C(=O)c2ccccc2Oc2ccccc2)C[C@@H]1C1CC1`, for which the cytotoxicity at 10 µM was -0.948%. In the case of `CNC(=O)c1cnn2c(C3CCCN3)ccnc12` (configuration not stated), the cytotoxicity at 10 µM worked out at 8.88%. For `O=C(NCCNc1ccccn1)N1CCC(O)CC1`, the cytotoxicity at 10 µM is -8.66%. Regarding `CNS(=O)(=O)c1ccc(CNC(=O)C2CCCO2)cc1` (configuration not stated), the cytotoxicity at 10 µM came out at 2.45%. Regarding `Cc1cc(C)n(C2CCN(C(=O)c3cn4ccsc4n3)C2)n1` (configuration not stated), the cytotoxicity at 10 µM was 6.59%.

In the case of `Cc1nccn1CCCN1CCC(c2nccn2CC2CCC2)CC1`, the cytotoxicity at 10 µM is -20.8%.

Regarding `COc1ccc(C2CCCN2C(=O)c2ccc(=O)n(C)c2)cc1OC` (configuration not stated), the cytotoxicity at 10 µM came out at 11.3%.

Take `CCCC(NC(=O)c1cc(C)c(F)cc1F)c1nnn[nH]1` (configuration not stated): the cytotoxicity at 10 µM was -2.59%. With `Cc1ccc(-n2nnc(C(=O)NCC3CCCCC3)n2)cc1`, the cytotoxicity at 10 µM is -3.5%.

`CN(C)C(=O)[C@H]1C[C@H]2OCC[C@H]2N(Cc2ccc3ccccc3n2)C1`: the cytotoxicity at 10 µM is -55.9%.

Take `COc1ccc(C(C)CCNC2CCN(c3ccccn3)CC2)cc1` (configuration not stated): the cytotoxicity at 10 µM came to 5.29%.

With `O=C(NCCc1ccccc1)c1cn(CCNCc2cccnc2)nn1`, the cytotoxicity at 10 µM was -2.68%.

For `Cc1cc(C)cc(C(=O)N2CCN(C(=O)N(C)C)CC2(C)C)c1`, the cytotoxicity at 10 µM worked out at 1.98%. Then `CS(=O)(=O)NC1CCN(C(=O)c2ccc(Br)o2)C1` (configuration not stated), with -7.03%.

With `O=C(C1CCOCC1)N1CC[C@@H](N2CCOCC2)[C@@H]1Cc1ccccc1`, the cytotoxicity at 10 µM was -77.2%. Then `CC(C)CC(O)C1CCN(C(=O)c2ccc(C(F)(F)F)nc2O)CC1` (configuration not stated), with 2.5%; and `O=C(c1ccccc1)N1C[C@H]2CC[C@@H](C1)N(S(=O)(=O)c1cccnc1)C2`, with -9.33%; and `Cc1cccc(NCCNc2ccc(C#N)cn2)n1`, with 18%. The result for `O=C(NCC1CC1)c1nnc2ccc(Cl)cc2n1` reads 0.318%. For the compound `CC(C)NC(=O)c1nnn(-c2ccccc2)c1C1CC1`, the cytotoxicity at 10 µM amounted to 2.2%. Then `CC(C)c1nccn1C1CCCN(C(=O)c2ccsc2)C1` (configuration not stated), with -5.2%; and `Cc1noc(C)c1-c1ccc(C2CCCN2CCC(N)=O)nc1` (configuration not stated), with 1.94%; and `CN1CCN(C2CCN(Cc3noc(C(C)(C)C)n3)CC2)C1=O`, with 17.1%. Then `CC(=O)N1CCC(NC2(Cc3cc(CN(C)C)on3)COC2)CC1`, with -1.38%; and `COc1cccc(OC)c1C(=O)N1CCN(c2ccccc2F)CC1`, with -5.22%; and `CN(C)c1ccc(C(=O)N2CCC(c3n[nH]c(C4CC4)n3)CC2)cc1`, with -2.42%. The result for `CCc1cnc(CN(C(C)=O)C2CCN(CCc3cccs3)C2)o1` (configuration not stated) reads -6.78%; that for `Cc1ncc(CC(=O)N2CCCC(COc3ccc(F)cc3)C2)c(=O)[nH]1` (configuration not stated), -142%; that for `Cn1ccc(CN2CCCC23CCN(Cc2cccc(F)c2)CC3)n1`, -103%. Take `CCN(C(=O)CS(=O)(=O)Cc1cc(Cl)c2c(c1)OCCCO2)C1CC1`: the cytotoxicity at 10 µM came to 0.787%.

For the compound `COc1ccccc1CN(Cc1nc2c(cnn2C)c(=O)[nH]1)C1CC1`, the cytotoxicity at 10 µM was found to be 15%. Then `Cc1ccc2c(c1)c(CNC(C)Cn1ccnc1)nn2C` (configuration not stated), with -6.14%; and `CC1CN(Cc2cnn(C)c2)CCN1c1ccc2nncn2n1` (configuration not stated), with 2.69%; and `c1ccc(OCC2CC3(CCN(Cc4ccncc4)CC3)CO2)nc1` (configuration not stated), with -12.5%. Then `Cn1cc(CN2CC[C@H](O)[C@@H]2Cc2ccncc2)cn1`, with 3.6%; and `COc1ccc(CNc2cccnc2-n2cccn2)c(OC)c1OC`, with 5.69%; and `CN1CCN(CC2CC2)C(=O)c2cnc(N3CCOCC3)nc21`, with -10.3%.

Regarding `O=C(c1cccnc1)N1CCC2(CC1)COCCN(c1ncccn1)C2`, the cytotoxicity at 10 µM is 2.66%.

Take `CCS(=O)(=O)NC(CCSC)C(=O)Nc1ccc(F)cc1` (configuration not stated): the cytotoxicity at 10 µM was -6.6%. Then `CC(C)C(=O)NCc1cc(Br)ccc1F`, with -3.98%; and `Cc1cnn(C2CCCN(C(=O)CCc3cscn3)C2)c1` (configuration not stated), with -12.9%; and `CCCS(=O)(=O)NCc1cccnc1Oc1ccc(C)nc1`, with -1.15%. The result for `Cc1cccc(CNc2cncc(-n3cccn3)n2)c1` reads -7.09%; that for `CC1CCc2n[nH]c(C(=O)NCCCc3ccco3)c2C1` (configuration not stated), -23.2%; that for `Cn1nc(C2CCN(C(=O)CCN3CCOCC3)CC2)c2cccnc21`, -13.8%. Then `O=C(NCc1ccccn1)NCc1ccc(Cl)s1`, with -7.52%. Take `O=C(CC1CCCO1)Nc1cccc(N2CCN(CC3CC3)CC2)c1` (configuration not stated): the cytotoxicity at 10 µM was -0.699%.

As to `CC(C)(C)Oc1ccc(C(=O)N2CCOCC2c2ncon2)cc1` (configuration not stated), the cytotoxicity at 10 µM is -0.968%. The result for `F[C@@H]1CN(Cc2nccs2)C[C@@H]1OCc1nc2cnccc2[nH]1` reads 4.15%; that for `O=C(CCSc1ccccc1F)NS(=O)(=O)c1ccc2c(c1)OCCO2`, -0.841%. Then `c1ccc(CO[C@H]2CO[C@@]3(CCCN(Cc4ccncc4)C3)C2)nc1`, with 1.44%. The result for `CSc1ccc(NC(=O)Cc2cccc(O)c2)nc1` reads -4.3%; that for `CN1CCN(c2ncc(-c3cnccn3)c([C@H]3CCCO3)n2)CC1`, -20%.

On to `COCCOc1ccccc1CNCc1c(C)nn(C)c1N(C)C`, for which the cytotoxicity at 10 µM is -5.65%. The result for `Cc1nn(C)c(Cl)c1C1CCCN1CC(=O)NC1CCCCC1` (configuration not stated) reads 7.09%; that for `Cc1cccc(CC2CCCN(C(=O)C3CCOCC3)C2)n1` (configuration not stated), 2.16%; that for `O=C(C1CC(=O)N(C2CC2)C1)N1CCC(Oc2ccccc2Cl)CC1` (configuration not stated), -7.54%.

As for `Cc1occc1C(=O)N1CCCC1c1ccc(C(=O)N2CCOCC2)s1` (configuration not stated), the cytotoxicity at 10 µM is -143%.

Regarding `COc1c(C2CCCN2C(=O)c2ccc(C#N)c(C)n2)c(C)nn1C` (configuration not stated), the cytotoxicity at 10 µM is -8.45%. The result for `CN1CCN(Cc2nnc(C3CCN(S(C)(=O)=O)CC3)n2C)CC1` reads 4.67%; that for `Cc1cccc(S(=O)(=O)NCC(C)(C)CC(C)O)c1C#N` (configuration not stated), -1.37%; that for `Cc1cc(C)n(C2CCCN(C(=O)c3ccc(N(C)C)nc3)C2)n1` (configuration not stated), -4.26%. For the compound `NC(=O)c1noc(Cn2ncc3ccccc3c2=O)n1`, the cytotoxicity at 10 µM was -1.26%. As to `Cc1ccc(CNCC2CCCN2c2cccnn2)s1` (configuration not stated), the cytotoxicity at 10 µM was -4.38%.

Consider `Cc1ccn(-c2ccc(C(=O)N3CCCC(C(N)=O)C3)cc2)n1` (configuration not stated), for which the cytotoxicity at 10 µM was -5.38%. In the case of `COCC(=O)N1CCN(C(=O)c2cccs2)[C@@H](C(=O)OC)C1`, the cytotoxicity at 10 µM is -8.64%. For `CCN(CC)CCn1c(=O)oc2ccccc21`, the cytotoxicity at 10 µM is 2.96%. The result for `CCCc1cc(N2CCC(NC3CCOCC3)CC2)nc(C)n1` reads 5.27%; that for `Cc1ccc2c(c1)C1(CC2)CCN(CC(=O)O)CC1`, 0.806%; that for `O=C(NCc1ccccc1CN1CCCCC1)Nc1nncs1`, 0.513%. In the case of `CNC(=O)c1ccc(C(=O)N2CCCC(n3cc(C)cn3)C2)cn1` (configuration not stated), the cytotoxicity at 10 µM is -0.884%.

`CCCn1ncc(CN(Cc2cccnc2)Cc2cccs2)c1C`: the cytotoxicity at 10 µM is 1.64%. The result for `Cn1c(=O)oc2cc(S(=O)(=O)N3CCCCC3)c(Cl)cc21` reads 19%.

As for `CSCc1cccc(S(=O)(=O)N2CCSCC2)c1`, the cytotoxicity at 10 µM came out at 14.3%. Turning to `Cc1noc(-c2ccc(-n3ncc(C(=O)O)c3C)nc2)n1`, the cytotoxicity at 10 µM stood at 0.748%. The result for `c1ccc(Cn2cc3c(n2)C(CNCc2ccco2)OCC3)nc1` (configuration not stated) reads -7.85%; that for `CCCC(=O)N1CCCC(c2cc3cccnc3c(O)n2)C1` (configuration not stated), 7.53%; that for `CC(C)c1ccc(OCC(=O)NS(=O)(=O)c2cccnc2)cc1`, -5.19%.

Turning to `O=C([C@H]1C[C@@H]2[C@@H](C1)OCCN2CC1CC1)N1CCCC1`, the cytotoxicity at 10 µM was -2.2%.

Regarding `CC(C)[C@@H]1CN(C(=O)C2(c3ccccc3)CC2)C[C@H]1C(=O)O`, the cytotoxicity at 10 µM was 3.61%. The result for `O=C(CCc1ccccn1)N1CCSC2(CCCCC2)C1` reads 0.547%.
